Consider three molecules from publication PMC3144539 (British Journal of Pharmacology, 2011).

SMILES strings stand for the structures.

One series concerns the target human CYP3A4 (Homo sapiens, UniProt P08684). The series can be described thus: Formation of 4-oxo-4-HPR from 4-HPR in human CYP3A4 isoenzyme microsomes. It counts as in vitro ADME. To be noted: 4-HPR 10 µM, NADPH generating system.
Series [1] is described as follows: Plasma levels in NOD/SCID mice given 4-HPR/LXS with or without ketoconazole. It counts as in vivo. The method in brief: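 NOD/SCID mice, 5–6 weeks old, were gavaged with 180 mg·kg−1 per day test compound (lipid-matrix powder slurried in water, two divided doses), alone or with ketoconazole. The dose-ranging arm was sampled 4 h after the ninth dose, the 25 mg·kg−1 arm 4 h after the fifth dose. Light-protected cardiac-puncture plasma was analysed by HPLC. Cohorts of three; mean ± SD.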

For series [2] the following is noted: paediatric phase I study, neuroblastoma patients; ref Villablanca et al., 2006; cited from earlier work.
Series [3] can be described thus: Plasma levels in nu/nu mice given 4-HPR/LXS with or without ketoconazole. It counts as in vivo, athymic nude (nu/nu) mice. The method in brief:
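Athymic nude mice, 5–6 weeks old, were gavaged with test compound in lipid-matrix powder slurried in sterile water, 180 mg·kg−1 per day in two divided doses, alone or with ketoconazole at increasing doses. Killed 4 h after the ninth dose. Plasma from isoflurane cardiac-puncture blood, collected in the dark, was analysed by HPLC. Three mice per condition; mean ± SD.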

The conditions of series [4]: beagle dogs, single 10 mg/kg dose of the capsules; ref Liu et al., 2007; cited from earlier work.
The nature of series [5]: Plasma levels in neuroblastoma patients given 4-HPR/LXS oral powder. To be noted: human, 595 mg/m2 per day. Type of series: in vivo. The method in brief:
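Three relapsed/refractory neuroblastoma patients received oral lipid-matrix powder, 595 mg·m−2 per day given twice daily 12 h apart. On day 6 of cycle 1, venous blood was drawn just before the morning dose and every 2 h to 8 h. Samples went into foil-wrapped heparinized tubes, were centrifuged immediately, stored at −80°C and handled in the dark. Plasma was assayed by HPLC.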

The subject of the next series is human cancer cell lines. Particulars: variety of human cancer cell lines in vitro; ref Delia et al., 1993; Mariotti et al., 1994; Kalemkerian et al., 1995; Oridate et al., 1996; O'Donnell et al., 2002; cited from earlier work.
The nature of series [6]: 4-HPR and 4-MPR metabolism kinetics in pooled mouse liver microsomes. Type of series: in vitro ADME. To be noted: pH 7.4. The method in brief:
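Pooled mouse liver microsomes at 0.5 mg protein·mL−1 with NADPH-generating solutions in 0.1 M potassium phosphate, pH 7.4, preincubated 20 min at 37°C. Substrate added at a range of concentrations and shaken 60 min at 37°C. Stopped with ice-cold acetonitrile plus internal standard, centrifuged, and supernatant analysed by reverse-phase HPLC. Michaelis–Menten constants for product formation derived.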
In general terms: Liver microsomes are a subcellular fraction often used to study metabolism.

The test system of series [7] is 4-oxo-4-HPR formation in pooled mouse liver microsomes (MLM). Briefly: Effect of CYP enzyme inhibitors on 4-oxo-4-HPR formation from 4-HPR in MLM. Type of series: in vitro ADME. To be noted: inhibitor 10 µM, 4-HPR 25 µM, 60 min. The method in brief:
(§1)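 Pooled liver microsomes (0.5 mg protein·mL−1) were preincubated 20 min at 37°C, pH 7.4 phosphate buffer, with the NADPH-generating system and a CYP2C8, 2C9 or 3A4 inhibitor or no inhibitor. Then 25 µM substrate was added for 60 min at 37°C. Acetonitrile/internal-standard quench, centrifugation, and HPLC quantitation of 4-oxo product followed. Performed in triplicate.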

Series [8] relates to 4-oxo-4-HPR formation in pooled human liver microsomes (HLM). The series can be described thus: Effect of CYP enzyme inhibitors on 4-oxo-4-HPR formation from 4-HPR in HLM. To be noted: inhibitor 10 µM, 4-HPR 25 µM, 60 min. It counts as in vitro ADME. The method in brief:
as §1

The subject of a further series is CYP3A4. To be noted: inhibits other CYP isoforms at higher concentrations; ref Jia and Liu, 2007; cited from earlier work.

Chain of human CYP3A4 (P08684 whole entry): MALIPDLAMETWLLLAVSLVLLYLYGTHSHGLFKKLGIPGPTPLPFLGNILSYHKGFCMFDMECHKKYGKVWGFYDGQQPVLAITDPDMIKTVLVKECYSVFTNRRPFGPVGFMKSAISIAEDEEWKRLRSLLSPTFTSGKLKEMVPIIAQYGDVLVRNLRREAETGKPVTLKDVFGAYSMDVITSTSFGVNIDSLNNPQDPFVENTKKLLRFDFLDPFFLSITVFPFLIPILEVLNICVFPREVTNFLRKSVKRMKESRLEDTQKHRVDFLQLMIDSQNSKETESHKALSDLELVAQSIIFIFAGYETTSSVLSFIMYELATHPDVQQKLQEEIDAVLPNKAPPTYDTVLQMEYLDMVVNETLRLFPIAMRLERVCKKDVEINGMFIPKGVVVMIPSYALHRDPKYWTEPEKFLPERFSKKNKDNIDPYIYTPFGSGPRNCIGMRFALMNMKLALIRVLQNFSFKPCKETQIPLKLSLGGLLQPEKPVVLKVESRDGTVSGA

A word on the Km: it is the substrate concentration at which the rate is half of its maximum. Regarding `CC1=C(/C=C/C(C)=C/C=C/C(C)=C/C(=O)Nc2ccc(O)cc2)C(C)(C)CCC1` [4-HPR, N-(4-hydroxyphenyl)retinamide], the “4-oxo-4-HPR concentrations formed from 4-HPR” value on human CYP3A4 is listed as “increased in a time-dependent manner”. For the same molecule, in series [1] (+ ketoconazole 18.75 mg/kg, P < 0.01), the “Increase of plasma level over control (4-HPR without ketoconazole)” value (shortened to “Increase … (4-HPR without ketoconazole)”) came to 3.4 fold. Further, the “Increase … (4-HPR without ketoconazole)” value in series [1] (+ ketoconazole 25 mg/kg, 4 h after fifth dose, Fig 4C) is listed as “twofold”. Also, the Maximum tolerated dose in series [2] was 2450 mg·m^−2 per day. The molecule also gave a concentration at 4 h in [3] (athymic nude (nu/nu), mouse, plasma, oral, 180 mg/kg per day) of 14.5 µM. Also, in series [3] (nu/nu mice, + ketoconazole 75 mg/kg, P < 0.01), the “Increase … (4-HPR without ketoconazole)” value is 2.2 fold. Moreover, the Oral bioavailability result in series [4] was “approximately 16%”. In [5], the concentration at 0 h is 7.04 ± 4.75 µM, the concentration at 2 h worked out at 9.69 ± 7.3 µM, the concentration at 4 h stood at 12.8 µM and the concentration at 6 h turned out to be 13.1 ± 8.5 µM. In series [5], this molecule displayed a concentration at 8 h of 8.55 ± 6.42 µM. Further, the “Concentrations exhibiting cytotoxic activity” value in the series on human cancer cell lines was 1 to 10 µM. Further, the Km at 60 min in series [6] worked out at 25.8 µM.

On to `OC(Cn1cncn1)(Cn1cncn1)c1ccc(F)cc1F` [fluconazole], for which the “Reduction of 4-oxo-4-HPR formation from 4-HPR alone” value in series [7] amounted to 40.9%.

In the case of `CC(=O)N1CCN(c2ccc(OCC3COC(Cn4ccnc4)(c4ccc(Cl)cc4Cl)O3)cc2)CC1` (stereo not drawn) [ketoconazole], the “Reduction of 4-oxo-4-HPR formation from 4-HPR alone” value worked out at 33.7% in series [8] and 96.5% in [7]. The “Concentrations at which specific for CYP3A4” value in the series with CYP3A4 was “up to 1 µM”.
